Test results taken from the M2OR odorant receptor database.
Numbering of substitutions follows the chain as printed.

How the values were obtained:
Details in all cases: stereoisomer not certain
[1] = biological target: T1, OR11H12 (Homo sapiens) (UniProt B2RN74)
T1 sequence (whole entry): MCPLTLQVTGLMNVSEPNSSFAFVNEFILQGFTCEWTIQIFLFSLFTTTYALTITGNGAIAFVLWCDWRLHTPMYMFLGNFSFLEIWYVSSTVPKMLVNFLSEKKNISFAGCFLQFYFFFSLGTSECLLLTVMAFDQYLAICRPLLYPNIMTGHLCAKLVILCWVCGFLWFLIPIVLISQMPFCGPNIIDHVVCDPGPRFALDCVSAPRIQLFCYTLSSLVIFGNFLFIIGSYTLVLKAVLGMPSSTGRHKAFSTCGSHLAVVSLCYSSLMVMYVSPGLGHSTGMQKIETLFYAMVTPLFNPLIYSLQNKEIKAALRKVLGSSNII
Outline: (§1)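 Assay methods differ from source to source, frequently being transient luciferase assays in mammalian cell lines. For each receptor–molecule pair, the label responsive (active) applies when the original authors judged the measured signal statistically different from baseline, and non-responsive (inactive) applies otherwise.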

[2] = biological target: T2, OR11H2 (Homo sapiens) (UniProt Q8NH07)
T2 sequence (whole entry): T1 sequence (whole entry) with Q7H, T33S, T49I, W68R, C156Y, M181K, R199L, S269P
Outline: as §1

[3] = biological target: T3, OR11H4 (Homo sapiens) (UniProt Q8NGC9)
T3 sequence (whole entry): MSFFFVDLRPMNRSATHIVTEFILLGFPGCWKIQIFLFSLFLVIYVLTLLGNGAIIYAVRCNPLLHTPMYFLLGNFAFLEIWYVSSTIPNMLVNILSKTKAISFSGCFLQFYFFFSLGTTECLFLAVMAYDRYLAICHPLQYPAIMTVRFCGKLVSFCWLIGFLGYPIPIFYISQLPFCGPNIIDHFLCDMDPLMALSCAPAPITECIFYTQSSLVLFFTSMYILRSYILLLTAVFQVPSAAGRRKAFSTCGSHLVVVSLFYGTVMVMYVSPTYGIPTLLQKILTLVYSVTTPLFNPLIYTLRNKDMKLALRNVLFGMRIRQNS
Outline: as §1

[4] = biological target: T4, OR11H6 (Homo sapiens) (UniProt Q8NGC7)
T4 sequence (whole entry): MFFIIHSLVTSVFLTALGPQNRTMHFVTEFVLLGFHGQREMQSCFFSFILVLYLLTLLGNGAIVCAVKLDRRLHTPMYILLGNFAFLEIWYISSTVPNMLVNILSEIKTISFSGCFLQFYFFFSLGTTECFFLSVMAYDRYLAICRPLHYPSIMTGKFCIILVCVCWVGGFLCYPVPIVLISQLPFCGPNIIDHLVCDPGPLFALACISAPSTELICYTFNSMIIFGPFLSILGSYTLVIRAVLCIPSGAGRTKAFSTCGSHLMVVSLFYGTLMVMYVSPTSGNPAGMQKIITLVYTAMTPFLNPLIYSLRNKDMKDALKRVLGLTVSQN
Outline: as §1

[5] = biological target: T5, OR11L1 (Homo sapiens) (UniProt Q8NGX0)
T5 sequence (whole entry): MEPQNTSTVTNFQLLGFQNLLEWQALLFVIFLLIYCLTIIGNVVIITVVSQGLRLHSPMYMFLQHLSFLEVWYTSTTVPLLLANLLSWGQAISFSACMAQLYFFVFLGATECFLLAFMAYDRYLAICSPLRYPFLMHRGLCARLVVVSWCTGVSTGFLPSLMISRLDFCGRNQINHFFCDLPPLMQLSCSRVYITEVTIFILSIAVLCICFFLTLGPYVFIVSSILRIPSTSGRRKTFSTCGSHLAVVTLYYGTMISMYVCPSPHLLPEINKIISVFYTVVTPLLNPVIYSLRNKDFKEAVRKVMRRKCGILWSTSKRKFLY
Outline: as §1

[6] = biological target: T6, OR12D2 (Homo sapiens) (UniProt P58182)
T6 sequence (whole entry): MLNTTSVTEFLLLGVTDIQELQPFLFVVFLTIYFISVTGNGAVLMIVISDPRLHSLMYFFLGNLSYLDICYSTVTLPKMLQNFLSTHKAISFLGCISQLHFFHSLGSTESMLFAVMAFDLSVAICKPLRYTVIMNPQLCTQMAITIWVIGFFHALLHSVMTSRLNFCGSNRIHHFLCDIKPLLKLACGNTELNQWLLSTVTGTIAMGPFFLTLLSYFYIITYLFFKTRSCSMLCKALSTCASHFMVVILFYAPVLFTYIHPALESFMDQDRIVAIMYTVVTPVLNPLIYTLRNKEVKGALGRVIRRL
Outline: as §1

[7] = biological target: T7, OR12D3 (Homo sapiens) (UniProt Q9UGF7)
T7 sequence (whole entry): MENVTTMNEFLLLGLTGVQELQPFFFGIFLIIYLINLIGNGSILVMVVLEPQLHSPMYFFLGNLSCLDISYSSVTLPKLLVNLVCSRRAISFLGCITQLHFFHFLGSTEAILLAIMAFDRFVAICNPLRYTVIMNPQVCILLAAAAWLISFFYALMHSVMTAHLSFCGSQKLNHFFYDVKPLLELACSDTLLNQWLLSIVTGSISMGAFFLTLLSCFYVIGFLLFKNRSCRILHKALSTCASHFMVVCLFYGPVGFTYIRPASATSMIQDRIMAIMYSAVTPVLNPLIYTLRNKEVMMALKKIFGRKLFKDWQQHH
Outline: as §1

[8] = biological target: T8, OR13A1 (Homo sapiens) (UniProt Q8NGR1)
T8 sequence (whole entry): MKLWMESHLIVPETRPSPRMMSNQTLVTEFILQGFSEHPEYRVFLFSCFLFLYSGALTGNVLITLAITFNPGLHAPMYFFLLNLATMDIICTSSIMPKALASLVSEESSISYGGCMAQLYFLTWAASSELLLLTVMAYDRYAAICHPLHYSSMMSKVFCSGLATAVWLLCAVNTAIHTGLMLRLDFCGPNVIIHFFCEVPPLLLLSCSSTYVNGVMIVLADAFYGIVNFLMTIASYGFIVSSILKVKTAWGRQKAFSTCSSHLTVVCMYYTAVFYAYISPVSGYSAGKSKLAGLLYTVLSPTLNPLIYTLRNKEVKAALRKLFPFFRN
Outline: as §1

[9] = biological target: T9, OR13C2 (Homo sapiens) (UniProt Q8NGS9)
T9 sequence (whole entry): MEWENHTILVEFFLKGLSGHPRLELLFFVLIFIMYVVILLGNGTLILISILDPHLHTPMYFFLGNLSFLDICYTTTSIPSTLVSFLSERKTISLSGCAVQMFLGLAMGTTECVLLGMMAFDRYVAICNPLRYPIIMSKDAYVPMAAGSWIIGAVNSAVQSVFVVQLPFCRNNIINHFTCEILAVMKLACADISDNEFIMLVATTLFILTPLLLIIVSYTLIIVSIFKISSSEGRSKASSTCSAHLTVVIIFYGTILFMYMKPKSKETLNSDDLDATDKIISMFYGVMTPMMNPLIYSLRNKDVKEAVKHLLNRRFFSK
Outline: as §1

[10] = biological target: T10, OR13C3 (Homo sapiens) (UniProt Q8NGS6)
T10 sequence (whole entry): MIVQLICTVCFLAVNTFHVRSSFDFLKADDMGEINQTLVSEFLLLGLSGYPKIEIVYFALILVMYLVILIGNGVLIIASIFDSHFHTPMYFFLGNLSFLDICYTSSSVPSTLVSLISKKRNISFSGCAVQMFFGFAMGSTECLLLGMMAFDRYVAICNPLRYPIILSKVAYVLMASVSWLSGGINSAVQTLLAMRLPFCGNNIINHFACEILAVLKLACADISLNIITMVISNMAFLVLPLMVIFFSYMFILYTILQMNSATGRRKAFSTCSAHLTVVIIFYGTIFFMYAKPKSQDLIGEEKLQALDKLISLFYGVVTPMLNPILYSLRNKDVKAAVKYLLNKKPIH
Outline: as §1

[11] = biological target: T11, OR13C4 (Homo sapiens) (UniProt Q8NGS5)
T11 sequence (whole entry): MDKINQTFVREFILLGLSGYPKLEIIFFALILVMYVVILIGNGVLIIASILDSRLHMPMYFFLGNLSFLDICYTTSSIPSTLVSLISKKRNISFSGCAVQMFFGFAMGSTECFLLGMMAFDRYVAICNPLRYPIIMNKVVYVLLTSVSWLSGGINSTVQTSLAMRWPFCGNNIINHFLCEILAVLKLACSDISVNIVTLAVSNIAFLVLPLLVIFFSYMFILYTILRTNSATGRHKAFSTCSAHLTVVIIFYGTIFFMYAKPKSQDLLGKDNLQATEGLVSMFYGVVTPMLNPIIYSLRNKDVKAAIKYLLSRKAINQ
Outline: as §1

[12] = biological target: T12, OR13C5 (Homo sapiens) (UniProt Q8NGS8)
T12 sequence (whole entry): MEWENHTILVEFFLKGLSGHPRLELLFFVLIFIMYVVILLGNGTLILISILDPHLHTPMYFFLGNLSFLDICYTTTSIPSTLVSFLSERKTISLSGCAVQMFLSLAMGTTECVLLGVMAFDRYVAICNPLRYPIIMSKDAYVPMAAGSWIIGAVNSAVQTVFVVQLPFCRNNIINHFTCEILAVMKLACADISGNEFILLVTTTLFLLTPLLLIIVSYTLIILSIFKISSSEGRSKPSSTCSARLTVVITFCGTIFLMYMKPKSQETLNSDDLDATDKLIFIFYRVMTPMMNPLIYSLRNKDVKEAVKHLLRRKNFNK
Outline: as §1

[13] = biological target: T13, OR13C8 (Homo sapiens) (UniProt Q8NGS7)
T13 sequence (whole entry): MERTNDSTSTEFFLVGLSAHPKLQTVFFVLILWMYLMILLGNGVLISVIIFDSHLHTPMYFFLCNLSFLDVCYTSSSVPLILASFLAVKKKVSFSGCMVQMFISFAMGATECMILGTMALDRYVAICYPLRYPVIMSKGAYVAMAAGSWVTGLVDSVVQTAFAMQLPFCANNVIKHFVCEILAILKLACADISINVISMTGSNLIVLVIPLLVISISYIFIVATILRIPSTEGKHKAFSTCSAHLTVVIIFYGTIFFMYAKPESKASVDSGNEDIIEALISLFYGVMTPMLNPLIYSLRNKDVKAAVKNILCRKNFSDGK
Outline: as §1

[14] = biological target: T14, OR13C9 (Homo sapiens) (UniProt Q8NGT0)
T14 sequence (whole entry): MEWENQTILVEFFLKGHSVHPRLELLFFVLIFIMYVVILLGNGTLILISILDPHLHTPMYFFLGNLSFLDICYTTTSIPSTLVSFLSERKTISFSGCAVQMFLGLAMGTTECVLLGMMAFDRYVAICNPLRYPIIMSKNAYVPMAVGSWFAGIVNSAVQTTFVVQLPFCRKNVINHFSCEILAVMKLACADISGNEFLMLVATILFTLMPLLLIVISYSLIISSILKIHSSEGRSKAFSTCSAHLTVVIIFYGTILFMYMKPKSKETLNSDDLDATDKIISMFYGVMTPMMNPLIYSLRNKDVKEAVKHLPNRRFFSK
Outline: as §1

[15] = biological target: T15, OR13D1 (Homo sapiens) (UniProt Q8NGV5)
T15 sequence (whole entry): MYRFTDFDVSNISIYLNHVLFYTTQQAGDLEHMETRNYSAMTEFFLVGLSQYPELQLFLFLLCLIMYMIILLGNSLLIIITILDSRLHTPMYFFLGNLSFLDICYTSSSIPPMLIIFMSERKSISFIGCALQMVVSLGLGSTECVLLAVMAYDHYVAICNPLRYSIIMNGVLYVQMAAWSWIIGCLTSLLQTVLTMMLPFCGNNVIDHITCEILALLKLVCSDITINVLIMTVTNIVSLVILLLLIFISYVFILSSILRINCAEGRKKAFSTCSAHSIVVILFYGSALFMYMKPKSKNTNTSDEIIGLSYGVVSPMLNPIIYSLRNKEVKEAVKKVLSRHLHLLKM
Outline: as §1

[16] = biological target: T16, OR13F1 (Homo sapiens) (UniProt Q8NGS4)
T16 sequence (whole entry): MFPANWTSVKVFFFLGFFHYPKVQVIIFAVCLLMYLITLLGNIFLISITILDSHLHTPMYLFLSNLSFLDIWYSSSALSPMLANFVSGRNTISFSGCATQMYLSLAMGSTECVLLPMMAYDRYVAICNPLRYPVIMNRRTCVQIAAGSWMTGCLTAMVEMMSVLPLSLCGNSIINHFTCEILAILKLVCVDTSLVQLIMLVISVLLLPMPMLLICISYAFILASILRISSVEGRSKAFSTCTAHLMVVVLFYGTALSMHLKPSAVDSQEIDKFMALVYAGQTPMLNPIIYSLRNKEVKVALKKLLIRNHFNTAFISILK
Outline: as §1

[17] = biological target: T17, OR13G1 (Homo sapiens) (UniProt Q8NGZ3)
T17 sequence (whole entry): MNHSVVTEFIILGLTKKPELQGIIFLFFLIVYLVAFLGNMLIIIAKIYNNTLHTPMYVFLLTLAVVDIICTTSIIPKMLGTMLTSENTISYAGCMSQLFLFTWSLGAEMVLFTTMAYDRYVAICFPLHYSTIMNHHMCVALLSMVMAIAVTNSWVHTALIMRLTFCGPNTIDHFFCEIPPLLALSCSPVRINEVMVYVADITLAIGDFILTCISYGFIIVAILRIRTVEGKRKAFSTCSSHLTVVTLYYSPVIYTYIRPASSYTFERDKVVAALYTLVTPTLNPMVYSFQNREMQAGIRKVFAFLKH
Outline: as §1

Measured: odorant receptor agonist call

CC1=NC(C)C(C)S1 (configuration not stated)
inactive: all assays above

CC1=C(O)C(=O)OC1C (configuration not stated)
inactive: all assays above

CCCCC(S)C(C)CO (configuration not stated)
not listed: [1]
inactive: all other assays above

CCCCCCC=CCCC=O
inactive: all assays above
